In the library only some 1.9% were active in any assay of this set; here they are far more common.
pCIP destab: p/CIP protein destabilization | decrease of EGFP signal, % at 10 µM | actives 0.01% (n = 290,000) | AID 1984 | F442A p/CIP-EGFP cells, EGFP fluorescence, 16 h;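 active = EGFP signal decrease of at least 30% at 10 µM or well 3 SD below plate mean, unless failing retest; inactive = the rest, including hits failing retest or dose response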
Target sequence (Q05BA5 1-1403): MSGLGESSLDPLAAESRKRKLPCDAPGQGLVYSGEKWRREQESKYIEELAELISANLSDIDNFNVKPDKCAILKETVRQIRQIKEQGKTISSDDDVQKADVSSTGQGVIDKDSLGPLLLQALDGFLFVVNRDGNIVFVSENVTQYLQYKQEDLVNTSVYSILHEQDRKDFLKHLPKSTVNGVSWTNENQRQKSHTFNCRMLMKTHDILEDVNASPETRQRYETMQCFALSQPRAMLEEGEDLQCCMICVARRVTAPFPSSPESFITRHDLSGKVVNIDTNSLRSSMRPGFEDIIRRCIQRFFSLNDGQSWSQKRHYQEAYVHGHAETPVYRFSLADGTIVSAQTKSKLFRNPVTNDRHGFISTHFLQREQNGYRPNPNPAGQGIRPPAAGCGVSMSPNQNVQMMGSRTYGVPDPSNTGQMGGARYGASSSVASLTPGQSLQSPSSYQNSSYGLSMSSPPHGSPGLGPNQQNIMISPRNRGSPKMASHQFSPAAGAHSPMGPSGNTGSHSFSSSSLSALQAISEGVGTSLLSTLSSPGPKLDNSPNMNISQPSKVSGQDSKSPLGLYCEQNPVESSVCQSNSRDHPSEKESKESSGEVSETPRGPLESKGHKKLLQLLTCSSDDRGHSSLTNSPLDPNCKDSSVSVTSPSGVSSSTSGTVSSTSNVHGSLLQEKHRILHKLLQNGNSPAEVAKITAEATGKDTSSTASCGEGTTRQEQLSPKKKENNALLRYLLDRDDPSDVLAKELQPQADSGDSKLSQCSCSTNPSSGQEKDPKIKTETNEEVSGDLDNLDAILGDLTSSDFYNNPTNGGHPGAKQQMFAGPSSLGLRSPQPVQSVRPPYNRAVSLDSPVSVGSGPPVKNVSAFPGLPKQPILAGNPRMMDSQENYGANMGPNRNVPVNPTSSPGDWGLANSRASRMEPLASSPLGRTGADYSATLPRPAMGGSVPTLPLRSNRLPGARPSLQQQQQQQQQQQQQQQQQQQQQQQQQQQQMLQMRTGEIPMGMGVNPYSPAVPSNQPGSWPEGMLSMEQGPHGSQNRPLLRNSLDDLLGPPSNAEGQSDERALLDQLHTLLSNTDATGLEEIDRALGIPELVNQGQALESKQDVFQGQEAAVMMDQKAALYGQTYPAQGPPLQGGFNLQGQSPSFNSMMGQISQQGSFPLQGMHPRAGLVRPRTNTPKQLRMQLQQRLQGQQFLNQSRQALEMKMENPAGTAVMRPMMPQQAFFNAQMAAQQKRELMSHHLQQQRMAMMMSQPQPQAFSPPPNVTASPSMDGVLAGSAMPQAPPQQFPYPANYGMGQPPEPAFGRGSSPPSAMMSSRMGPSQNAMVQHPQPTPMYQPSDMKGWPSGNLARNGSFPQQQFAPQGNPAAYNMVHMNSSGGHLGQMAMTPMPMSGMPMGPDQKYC
Dynein cargo inh: blocks dynein driven cargo transport along microtubules; z-score, hits read low; 3617.4 mouse cells, GR-EGFP nuclear translocation imaging; test concentration mostly 20 µM; stimulated with dexamethasone, 1 µM; hits give low values; actives 0.47% (n = 220,000); AID 1381;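 active = plate z-score of nuclear minus cytoplasmic receptor signal below a set negative limit, without overly bright fluorescence or cell loss, cut at about -3.5 in these data, passing the limit was not always enough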;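 also: z-score of nuclear minus cytoplasmic ring GR-EGFP intensity difference per well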
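Buffer or medium: tet-free, stripped-serum medium; reagent: dexamethasone at 1.0 µM final, 30 min; incubation: 48 h induction, 1 h compound, 30 min dex at 37 °C; measured by: formaldehyde fixation, Hoechst nuclear stain, 10x automated fluorescence imaging; read-out: nuclear-to-cytoplasmic GR-EGFP distribution per well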
p47phox inh: p47phox (human) inhibition | p47phox/p22phox peptide binding, fluorescence polarization, 2 h | actives 0.53% (n = 220,000) | inhibition, % at 24.7 µM | P14598;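 active = inhibition above about 30%, limit read from the data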
RAM inhibit: yeast RAM network inhibition. actives 1.8% (n = 190,000). inhibition, % at 50 µM. S. cerevisiae dse1pr::URA3 reporter, 5-FOA growth OD615, 2 d; analog-sensitive cbk1-as2 kinase mutant strain. AID 868;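 active = inhibition above a set limit, 3 SD over mean compound inhibition, cut at about 8.4% in these data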;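 also: inhibition rescues growth on 5-FOA so higher OD means more RAM inhibition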
RAM 5-FOA: restores 5-FOA growth of efflux-deficient yeast | S. cerevisiae efflux-deficient reporter strain, 5-FOA growth OD615, 2 days | AID 1305 | shares compounds with RAM inhibit | 1,200 tested, under 10 active | max inhibition, %; call rule not given here
Large screens that a line does not name were inactive (follow-up assays come after a bar, where shown).

Cc1ccc(C(C(=O)NCC2CCCO2)N(C(=O)c2snc(C(N)=O)c2N)c2ccc(C)c(C)c2)o1 (stereo not drawn)	none (no result: Dynein cargo inh, p47phox inh, RAM inhibit)
CCOC(=O)c1c(NC(=O)COC(=O)c2cc(OC)c(OC)cc2[N+](=O)[O-])sc(C)c1C	RAM inhibit 8.6
O=C(Nc1c[nH]c(=O)[nH]c1=O)c1cc([N+](=O)[O-])cc([N+](=O)[O-])c1	none (no result: Dynein cargo inh, p47phox inh, RAM inhibit)
O=C(CCc1nnc(CCCCc2ccccc2)o1)NCc1cccc(F)c1	none
O=C(Nc1cccc(F)c1)c1ccc(-c2ccccc2Cl)o1	RAM inhibit 10
CCOC(=O)c1c(C)[nH]c(C)c1S(=O)(=O)N1CCN(c2ccc(F)cc2)CC1	none (no result: Dynein cargo inh, p47phox inh, RAM inhibit)
CCN(CC(=O)Nc1cccc(OC)c1)CC(=O)Nc1ccc(C)cc1Cl	none
CCOc1ccccc1NC(=O)c1c(Br)cnn1C	p47phox inh 38.2
C=CCc1cccc(/C=N/NC(=O)CCCNc2ccc(C)cc2)c1O	p47phox inh 94.2
COc1ccc(C(=O)N2CCCCCC2)cc1OC1CCN(C(C)=O)CC1	none (no result: Dynein cargo inh, p47phox inh, RAM inhibit)
Fc1ccc2nc(Nc3nc4cc5c(cc4s3)OCO5)sc2c1	RAM inhibit 9.2
CN(C)c1ccc2nc3ccc(=[N+](C)C)cc-3sc2c1	p47phox inh active (no result: RAM inhibit)
O=C(CC(c1ccc(F)cc1)c1ccco1)Nc1nccs1 (stereo not drawn)	none
CCC(=O)NC(c1ccc(OC)c(OC)c1)c1cc(Cl)c2cccnc2c1O (stereo not drawn)	p47phox inh 40
CCOc1ccc(NC(=O)CSc2nc(C)cc(C)n2)cc1	none
CC(=O)c1ccccc1C(=O)N1CCCC(C(=O)c2ccc(C(F)(F)F)cc2)C1 (stereo not drawn)	none (no result: Dynein cargo inh, p47phox inh, RAM inhibit)
COc1cc([N+](=O)[O-])ccc1NC(=O)CCCOc1ccccc1	none
COc1cccc(NC(=S)NCCC(c2ccccc2)c2ccccc2)c1	RAM inhibit 12 | RAM 5-FOA inactive
O=C(/C=C/c1ccc2c(c1)OCO2)c1ccc(F)cc1	none
CC(C)CNC(=O)CN(C)S(=O)(=O)c1ccc(F)cc1	none
O=C(c1ccc(Cl)cc1)c1ccc(OCC(=O)N2CCOCC2)cc1	none (no result: pCIP destab)
COc1ccc(C(=O)/C(=C\c2ccco2)N2C=CC=CC2=C(C#N)C#N)cc1	none
CN(C)c1oc(-c2ccc(OCc3ccccc3)cc2)nc1C#N	RAM inhibit 14 | RAM 5-FOA inactive
CC(C)CCC(C)N=Cc1c(O)n(Cc2ccccc2)c(=O)c2ccccc12 (stereo not drawn)	RAM inhibit 17 | RAM 5-FOA inactive
Cc1ccc(-c2nc3cccnc3s2)cc1NC(=O)C1c2ccccc2Oc2ccccc21	p47phox inh 33
COc1ccc(C(=O)/C=C/c2ccc(N3CCCCC3)c([N+](=O)[O-])c2)c(OC)c1	RAM inhibit 17 | RAM 5-FOA inactive
C=CCN1C(=O)S/C(=C\c2ccc(N3CCOCC3)cc2C)C1=O	RAM inhibit 8.6
O=S(=O)(c1ccc2c(c1)C(=NO)c1cc(S(=O)(=O)N3CCCCC3)ccc1-2)N1CCCCC1	pCIP destab 60
CC(NC(=O)Cn1ncc(Cl)c(Cl)c1=O)C12CC3CC(CC(C3)C1)C2 (stereo not drawn)	none
CCCCNS(=O)(=O)c1ccc(NC(=O)C(Sc2ccccc2)c2ccccc2)cc1 (stereo not drawn)	RAM inhibit 14 | RAM 5-FOA inactive
CC1CCN(CCCNC(=O)c2ccc(CS(=O)(=O)Cc3ccccc3F)o2)CC1	none
COc1cc(NC(=O)c2ccc3c(c2)OCO3)c2ncccc2c1	RAM inhibit 12 | RAM 5-FOA inactive
Cc1ccc2nc(NC(=O)C3CCN(S(=O)(=O)c4cnc[nH]4)CC3)sc2c1	RAM inhibit 11
CCOC(=O)C1=C(O)/C(=C/c2cn(CC(=O)N3CCCC3)c3ccccc23)SC1=Nc1ccccc1	RAM inhibit 9.1
O=C(NNC(=O)c1ccc2ncccc2c1)c1ccc(Cl)cc1	none
Cc1cc(Br)ccc1OCC(=O)N1CCCCCC1	RAM inhibit 21 | RAM 5-FOA inactive
COc1ccc(N(C)C(=O)c2onc3c2CCCC3)cc1	none
CCOC(=O)c1c(NC(=O)COC)sc(C)c1C	none
CCCCC(=O)Nc1ccc(NC(=O)c2ccc([N+](=O)[O-])cc2)cc1OC	RAM inhibit 9.1
CCC(Sc1nc2ccncc2[nH]1)C(=O)Nc1cc(Cl)ccc1C (stereo not drawn)	none (no result: Dynein cargo inh, p47phox inh, RAM inhibit)
O=C(COC(=O)CCC(NC(=O)OCc1ccccc1)C(=O)OCC(=O)Nc1ccccc1)Nc1ccccc1 (stereo not drawn)	RAM inhibit 10.0
Cc1noc(C)c1S(=O)(=O)Nc1ccc(C#N)cc1	none (no result: Dynein cargo inh, p47phox inh, RAM inhibit)
O=C1OCC=C1NNC(=O)c1cccnc1	p47phox inh active
Cc1ccc(SC(c2ccc(C)cc2)C(Cn2cncn2)C(=O)c2ccccc2)cc1 (stereo not drawn)	RAM inhibit 11.4
O=C(Oc1ccc2c3c(c(=O)oc2c1)CCC3)c1ccco1	none
COC(=O)C/C=C/[C@@H](C)[C@@H](/C=N/OC[C@H]1O[C@H](c2ccccc2)C=C[C@@H]1Oc1ccc(OC)cc1)NS(=O)(=O)c1ccc(C)cc1	RAM inhibit 16 | RAM 5-FOA inactive
Cc1ccc(/C=C2/SC(=S)N(CC(=O)Nc3ncc(Cc4ccc(C)cc4)s3)C2=O)cc1	RAM inhibit 10.6
CCOC(=O)c1cnc(SC)nc1Oc1cccc(NS(=O)(=O)c2ccc(F)cc2)c1	RAM inhibit 9.8
CC(C)c1ccccc1OS(N)(=O)=O	none (no result: Dynein cargo inh, p47phox inh, RAM inhibit)
COc1cc(OC)cc(C(=O)NN2CCOCC2)c1	none (no result: Dynein cargo inh, p47phox inh, RAM inhibit)
CCCCCn1c(=O)c(C(=O)OCC)c(O)c2ccccc21	RAM inhibit 9.0
COc1ccc2nc(NC(=O)c3cccc(-c4cc5ccccc5oc4=O)c3)sc2c1	p47phox inh 38.9
CCOc1ccc(NC(=O)CC2C(=O)N(c3ccccc3)C(=O)N2CCc2cccs2)cc1 (stereo not drawn)	none
COc1cc(C)ccc1OCc1cc(C(=O)NCCN2CCOCC2)no1	none (no result: Dynein cargo inh, p47phox inh, RAM inhibit)
Cc1cc(NC(=O)CSc2nc3c(sc4ccccc43)c(=O)n2CCCN2CCOCC2)n[nH]1	none
O=C(c1ccccc1)c1c2c(cc3sc4ccccc4[n+]13)-c1cccc3cccc-2c13	none
Cc1ccc(SCC(=O)Nc2ccc(N3CCOCC3)cc2)c(C)c1	none
O=C(COC(=O)CCc1c[nH]c2ccccc12)NC(c1ccccc1)c1ccccc1	RAM inhibit 17 | RAM 5-FOA inactive
CC1CCCN(C(=O)N2c3ccccc3Sc3ccccc32)C1 (stereo not drawn)	RAM inhibit 10
CCOC(=O)N1CCN(C(=O)COC(=O)c2oc3ccc(OC)cc3c2C)CC1	none (no result: Dynein cargo inh, p47phox inh, RAM inhibit)
Cc1ccc(C)c(S(=O)(=O)ON2C(=O)c3ccccc3C2=O)c1	Dynein cargo inh -3.56
Cc1cc(C(=O)CSc2ccc(Cl)cc2)cc(C)c1OC(=S)N(C)C	RAM inhibit 12 | RAM 5-FOA inactive
CCc1cc2cc3c(cc2nc1SCC(=O)Nc1cc(OC)c(OC)cc1C(=O)O)OCO3	RAM inhibit 9.5
CCOC(=O)c1ccc(NC(=O)c2nc(SC)ncc2Cl)cc1	none (no result: Dynein cargo inh, p47phox inh, RAM inhibit)
O=C(COC(=O)C1(c2ccccc2F)CCCC1)Nc1ncc(C(F)(F)F)cc1Cl	RAM inhibit 12 | RAM 5-FOA inactive

From PubChem
